Assay results published in ChEMBL document CHEMBL3272345, “Specificity in enzyme inhibition. 3. Synthesis of 5-substituted 2,2-dimethyl-4-imidazolidinones as inhibitors of tyrosine decarboxylase and histidine decarboxylase” (1976).
Calls of active or inactive are those of the source. The rule behind the calls is not given here.

Columns and labels:
[1] = target: T1, Decarboxylase (Enterococcus faecalis) (UniProt Q8KXD2); assay: Inhibition of Streptococcus faecalis tyrosine decarboxylase assessed as 14CO2 production using 0.8 mM L-tyrosine-1-14C as substrate at 5 mM after 20 mins by scintillation counting analysis
T1 sequence (whole entry): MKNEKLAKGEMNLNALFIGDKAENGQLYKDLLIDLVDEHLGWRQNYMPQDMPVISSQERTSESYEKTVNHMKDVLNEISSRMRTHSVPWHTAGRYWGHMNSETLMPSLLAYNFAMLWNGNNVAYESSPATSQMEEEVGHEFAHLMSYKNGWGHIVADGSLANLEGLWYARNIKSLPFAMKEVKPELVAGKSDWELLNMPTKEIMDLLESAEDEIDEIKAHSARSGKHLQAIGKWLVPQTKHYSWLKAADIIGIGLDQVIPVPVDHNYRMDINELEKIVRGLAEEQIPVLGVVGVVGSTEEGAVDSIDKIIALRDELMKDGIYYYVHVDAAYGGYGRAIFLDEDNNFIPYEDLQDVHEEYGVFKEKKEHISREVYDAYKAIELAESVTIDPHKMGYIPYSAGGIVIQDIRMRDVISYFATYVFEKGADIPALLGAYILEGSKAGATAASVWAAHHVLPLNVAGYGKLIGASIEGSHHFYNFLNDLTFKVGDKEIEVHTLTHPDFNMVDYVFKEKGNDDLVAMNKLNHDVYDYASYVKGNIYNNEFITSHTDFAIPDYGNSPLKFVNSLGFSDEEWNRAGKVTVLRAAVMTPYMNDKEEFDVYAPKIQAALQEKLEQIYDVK
How it was run: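 Crude acetone-powder enzyme from S. faecalis, 8 × 10⁻³ mg per 0.5 ml, in 0.075 M citrate–0.15 M phosphate pH 5.5 with 0.5 mM pyridoxal 5-phosphate. Substrate L-tyrosine-1-¹⁴C (2.85 × 10⁻¹ μCi/μmol). Inhibitor tested at 5 mM, 37° for 20 min, stopped with TCA. ¹⁴CO₂ trapped in hyamine hydroxide for 20 min and counted by scintillation. Percent inhibition versus no-inhibitor controls, mean of triplicate runs.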

[2] = target: T1, Decarboxylase (Enterococcus faecalis); assay: Inhibition of Streptococcus faecalis tyrosine decarboxylase assessed as 14CO2 production using 10 mM L-phenylalanine-1-14C as substrate at 5 mM after 20 mins by scintillation counting analysis
How it was run: (§1)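 Crude S. faecalis tyrosine decarboxylase acetone powder (0.5 mg) used as the phenylalanine decarboxylase. Buffer was citrate–phosphate/0.2 M NaPO₄ pH 5.5 with 0.5 mM pyridoxal 5-phosphate, and the substrate was L-phenylalanine-1-¹⁴C (10⁻² μCi/μmol). Inhibitor at 5 mM. Incubated at 37° with shaking, stopped by TCA. ¹⁴CO₂ absorbed 30 min into hyamine and counted by scintillation. Percent inhibition versus controls, average of triplicates.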

[3] = target: T1, Decarboxylase (Enterococcus faecalis); assay: Inhibition of Streptococcus faecalis tyrosine decarboxylase assessed as 14CO2 production using 5 mM L-phenylalanine-1-14C as substrate at 5 mM after 30 mins by scintillation counting analysis; how it was run: as §1
[4] = tested on: Ileum; assay: Inhibition of histamine-induced response in guinea pig ileum at 1 mM; format: functional; conditions: Cavia porcellus
[5] = target: T2, Histidine decarboxylase (Rattus norvegicus) (UniProt P16453); assay: Inhibition of fetal rat histidine decarboxylase at 1 mM
T2 sequence (whole entry): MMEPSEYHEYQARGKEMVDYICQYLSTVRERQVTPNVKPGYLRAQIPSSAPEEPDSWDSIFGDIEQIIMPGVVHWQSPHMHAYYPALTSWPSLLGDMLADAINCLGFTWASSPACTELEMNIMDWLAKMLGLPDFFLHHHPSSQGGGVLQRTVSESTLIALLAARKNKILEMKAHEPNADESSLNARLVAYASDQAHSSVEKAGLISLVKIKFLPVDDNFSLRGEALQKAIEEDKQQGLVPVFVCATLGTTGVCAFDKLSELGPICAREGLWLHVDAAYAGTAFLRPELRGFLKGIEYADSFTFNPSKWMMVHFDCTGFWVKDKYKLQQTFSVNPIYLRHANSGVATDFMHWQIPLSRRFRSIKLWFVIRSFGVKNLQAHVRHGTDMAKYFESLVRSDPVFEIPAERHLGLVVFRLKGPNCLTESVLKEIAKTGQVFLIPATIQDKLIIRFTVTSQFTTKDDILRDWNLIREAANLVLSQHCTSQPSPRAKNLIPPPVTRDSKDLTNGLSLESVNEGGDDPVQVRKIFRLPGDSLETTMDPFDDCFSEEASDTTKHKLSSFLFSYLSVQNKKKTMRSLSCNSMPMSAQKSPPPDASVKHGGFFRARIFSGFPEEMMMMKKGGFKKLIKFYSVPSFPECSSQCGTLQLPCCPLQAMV

CC1(C)NC(=O)[C@H](Cc2ccc(O)cc2)N1
inhibition [1]: 38% | inhibition [2]: 31% | inhibition [3]: 39%

CC1(C)NC(=O)[C@H](Cc2cnc[nH]2)N1
inhibition at 1000 µM [4]: 57% | inhibition [2]: 24% | inhibition [5]: inactive | inhibition [3]: 27%

CC1(C)NC(=O)[C@H](Cc2c[nH]c3ccccc23)N1
inhibition [2]: 33% | inhibition [3]: 42%

CC1(C)NC(=O)C(c2ccccc2)N1 (racemic)
inhibition [2]: 7% | inhibition [3]: 9%

CC1(C)NC(=O)C(Cc2ccccc2)N1 (racemic)
inhibition [1]: 10% | inhibition [2]: 13% | inhibition [3]: 17%
